Results from ChEMBL document CHEMBL4513216, “Probing the Open Global Health Chemical Diversity Library for Multistage-Active Starting Points for Next-Generation Antimalarials” (ACS Infect Dis, 2020).

Assay: Toxicity liver stage against HepG2, at 10uM
Type: cell-based
Parameters: test concentration 10 uM, cell line HepG2-A16-CD81EGFP
Details: human, HepG2-A16-CD81EGFP cells; read-out: INHIBITION
Outline: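 Uninfected HepG2-A16-CD81EGFP cells, 3 × 10^3 per well, 1536-well, plated on prespotted compound at 10 μM final, parasite-free screening media added to match infected plates; puromycin 10 μM positive, DMSO 0.5% negative; run in parallel with 48 h PbLuc assay at 37 °C, 5% CO2; viability by CellTiter-Glo luminescence, normalized to controls.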

Compound | cytotoxicity at 10 µM [%]
Cc1cc2nc(CO[C@H]3CN(C4CCN(C)CC4)C[C@H]3F)[nH]c2cc1C | -11.6
CC[C@H]1CN(S(=O)(=O)c2ccccc2)CC[C@H]1CC(=O)O | 1.7
CS(=O)(=O)N1CC[C@@H](CC(=O)O)[C@@H](CC2=NCCc3cc(F)ccc32)C1 | 0.699
COC(=O)c1cccc(C(=O)N2CCN(c3ccc(Cl)cc3)CC2)n1 | -7.55
CC(=O)N1N=C(c2ccccc2)OC1C(=O)NCCc1cccc(F)c1 (stereo unspecified) | -1.08
O=C1CCSCC(C(=O)N2CCCCC2)N1 (stereo unspecified) | -3.55
CC(=O)N1CCC2(CC1)CCN(S(=O)(=O)c1ccccc1)C2 | 2.35
N#CC1(C(=O)N2Cc3cc(-c4cc[nH]n4)ccc3C2c2cnco2)CC1 (stereo unspecified) | 25.5
CC(=O)N1CC(c2ncn(C(C)C)n2)c2cc(C(=O)NC3CC3)ccc21 (stereo unspecified) | 4.11
CS(=O)(=O)N1CCc2ncc(CNC(=O)C3CCC3)n2CC1 | 10.9
Cc1cnc(C(=O)N2C[C@H]3CN(Cc4cccs4)C[C@H]3C2)cn1 | -148
Cc1cc(O)c(OCC(=O)Nc2nccs2)cn1 | 4.07
O=C(NCc1ccco1)c1nn(C2CCS(=O)(=O)C2)c2c1CCCC2 (stereo unspecified) | -11
Cc1nccc([C@@H]2C[C@@H]3CCN(S(C)(=O)=O)C[C@H]3O2)n1 | -11.3
CC(=O)N1CC(=O)N(c2cnn(C)c2)CC12CCN(Cc1ccoc1)C2 (stereo unspecified) | -9.81
CC(=O)Nc1ccn(Cc2ccccc2)n1 | 2.04
Cc1nn(C)c(C)c1-c1nccnc1CC1CCNCC1 | -2.38
NC(=O)CN1CCCCC1c1ccc(-n2ccnc2)nc1 (stereo unspecified) | 1.6
COc1cccc(CC(=O)NC(C)c2nc3cccnc3n2C(C)C)c1 (stereo unspecified) | -22.6
O=C(O)CN1CCOCC(Cc2ccc(Cl)cc2)C1 (stereo unspecified) | -25.7
O=C1NCC2(CCCN(Cc3cccnc3)C2)Oc2ccccc21 (stereo unspecified) | -24.1
CN(CCN(C)S(=O)(=O)CC1CCOCC1)c1ccccc1 | -9.65
CCOCC(=O)Nc1cc(-n2nnnc2C2CC2)ccc1F | -4.28

Compound | cytotoxicity at 10 µM [%]
CC(O)CCN(C)S(=O)(=O)Cc1ccc(Br)cc1 (stereo unspecified) | 3.47
CC(C)N(C)S(=O)(=O)N1CCN(Cc2ccco2)CC1 | -0.796
CC(C)CN(CC(C)C)Cn1ncc2cn(-c3ccccc3)nc2c1=O | 1.42
COCc1c(Cl)cccc1NC(=O)CNC(=O)C(C)(C)C | -5.73
CN1CCOC(CNCC(=O)NCCCc2ccccc2)C1 (stereo unspecified) | -3.23
OC1(CN2CCCC(Cn3cncn3)C2)CCCCC1 (stereo unspecified) | 2.96
CCn1nc2c(cc1=O)CN(CCOc1ccc(C#N)cc1)CC2 | -3.73
CC(c1ncc(C(C)(C)C)o1)N1CCN(c2ccncc2)CC1 (stereo unspecified) | 18.5
COc1cc(C2(C(=O)N3CCN(CC(C)O)CC3)CC2)ccc1C (stereo unspecified) | -2.43
CC(NC(=O)CN1C=Nc2ccccc2S1(=O)=O)c1ccccc1 (stereo unspecified) | -0.476
O=C(CS(=O)(=O)c1ccccn1)NC1CCCc2ccccc21 (stereo unspecified) | -4.04
CS(=O)(=O)Cc1ccccc1NCc1cc(Cl)ccc1Cl | 7.67
CC(C(=O)NCc1ccnc(OCC(F)(F)F)c1)n1cncn1 (stereo unspecified) | 1.13
O=C(NC1CCN(Cn2nc(-c3ccccc3)oc2=O)CC1)C1CC1 | 8.19
NS(=O)(=O)c1ccc(CNC(=O)c2ccc(Cl)cc2F)cc1 | -1.59
CN(C)C(=O)Cc1ccc(NC(=O)NC2CC2)cc1 | 6.13
CC1CN(C)c2ccccc2CN1C(=O)c1cc[nH]c(=O)c1 (stereo unspecified) | 4.96
COC(=O)c1ccc(N2CCC(c3ccccc3)CC2)nn1 | -3.59
O=C(Nc1ccnn1C1CCCC1)c1ccc(NC2CC2)nc1 | 4.75
CC1(C)CCC(C(=O)O)c2ccccc21 (stereo unspecified) | -1.92
CN(C)CC1CCN(Cc2nccn2CC(F)(F)F)CC1 | 4.99
c1cncc(CN2CCC(NCCc3ccc4c(c3)OCO4)CC2)c1 | -9.62
Cc1nc(-c2ccccc2C)n(CC(=O)NC(C)C2CC2)n1 (stereo unspecified) | 20.8

Compound | cytotoxicity at 10 µM [%]
CC(C(=O)Nc1ncccn1)N1CCc2[nH]nc(C(F)(F)F)c2C1 (stereo unspecified) | -0.583
CC(O)CN1CCC(CN(C)Cc2ccc(C#N)cc2)CC1 (stereo unspecified) | 0.788
CCc1ccc(-c2nn3c(nc2=O)-c2ccccc2NC3C(=O)O)cc1 (stereo unspecified) | 11.2
NCc1ccnc(Oc2ccccc2)c1 | 2.87
COc1ccc(Cl)cc1NC(=O)N(C)CC(O)COCCOC(C)C (stereo unspecified) | 11.3
CC(=O)NC1CCCN(c2ccc(C#N)cc2C(F)(F)F)C1 (stereo unspecified) | 7.44
CN(CCC(F)(F)F)C(=O)[C@H]1CSCN1C(=O)OC(C)(C)C | -9.39
CN(Cc1nccn1CC(F)(F)F)C(=O)c1ccc(F)c(F)c1 | -0.394
CCc1cn[nH]c1C1CCN(C(=O)c2cc(C(C)=O)c(C)[nH]c2=O)CC1 | -2.23
CCCOCCNc1nc2c(s1)c(C)nn2C | -15.9
CCC(=O)Nc1cccc(OCC(=O)N2C[C@H]3CC[C@H]2C3)c1 | -2.18
CCC(C(=O)N(C)C)N1CCC(c2nccn2Cc2cscn2)CC1 (stereo unspecified) | 2.86
CCC1CN(C(=O)c2ccccc2C#N)CCN1C(C)C (stereo unspecified) | -0.772
Cc1ccc(C(C(=O)O)N(C)CCCN2CCOCC2)c(C)c1 (stereo unspecified) | 0.129
COCCCN1CCC(CNc2nccc(-c3cnn(C)c3)n2)C1 (stereo unspecified) | -147
CC(C)c1cc(NCC2(Cn3cccn3)CC2)n2nccc2n1 | -10.9
O=C(C1CNCCN1C(=O)CCOc1ccccc1)N1CCOCC1 (stereo unspecified) | 0.311
CC(C)n1cnnc1CN(C)C(=O)CCn1cnc2ccccc2c1=O | 6.4
CCn1cc(CN2CCN(Cc3cc(C)cc(C)c3)C(=O)C2)cc1C#N | 1.72
CCn1c(C2CCCN(Cc3cc(C)cc(C)c3)C2)nn(C)c1=O (stereo unspecified) | -3.12
CCc1cc(N2CCS(=O)(=O)CC2)n2nc(C)c(C)c2n1 | -4.02
CCCn1cnnc1CNC(=O)C1COc2ccc(OC)cc2C1 (stereo unspecified) | -2.06
CCOC(=O)CNC(=O)N1CCOC(Cc2ccc(OC)cc2)C1 (stereo unspecified) | -7.99

Compound | cytotoxicity at 10 µM [%]
O=C(NCC(F)(F)C(F)F)c1cccnc1 | 15.4
COC(=O)CCCC(=O)N(C)CC1Cc2ccccc2CN1C (stereo unspecified) | -12.4
Cc1cccc(C(C(=O)NC(C)(C)CN2CCOCC2)N(C)C)c1 (stereo unspecified) | -2.21
OC1(CNc2ccc(-c3nc(C4CC4)no3)cn2)CCCCC1 | 7.72
CC(Cc1ccc2c(c1)OCO2)c1cn(CCN2CCCC2)nn1 (stereo unspecified) | 7.09
Cn1nc(CN2CCC(c3ccncc3)CC2)c2c(Cl)cccc21 | -6.06
COCCOCC(=O)N1CCC(O)(c2ccc3nc(C)ccc3c2)CC1 | -1.01
Cc1ncc(C(=O)N2CC[C@@]3(O)CCN(C4CCCCC4)C[C@H]3C2)cn1 | -135
O=S(=O)(NCCc1nc(-c2cccnc2)n[nH]1)NCc1ccccc1 | 7.02
CCC(NC(=O)c1cc(CC(C)C)nn1C)c1ccnn1C (stereo unspecified) | -146
CSCc1noc(Cn2ccc3ccccc3c2=O)n1 | 3.63
Cc1cc(C)nc(N2C[C@H]3OC(=O)N(CCc4cccc(Cl)c4)[C@H]3C2)n1 | 6.72
Cc1ccc(CCNC(=O)Cn2nc(C)n(Cc3ccccc3)c2=O)s1 | -3.66
Cc1nc(Cn2nc(C3CCNCC3)n(Cc3ccccc3)c2=O)no1 | -19.3
CC(=O)N1CCC(Nc2cc(F)ccc2OCC2CCCO2)CC1 (stereo unspecified) | -14.3
COc1ncccc1NC(=O)N(Cc1ccco1)C1CC1 | 5.25
COc1ccc(Cl)cc1CC(=O)NS(=O)(=O)c1ccc(C(N)=O)cc1 | -2.64
COc1cc(CCC(=O)NC(C)(C)C)ccc1OCC(F)(F)F | -8.76
NC(=O)NCC1CCCCN1C(=O)c1cccc(Cl)c1 (stereo unspecified) | -7.6
Cc1noc2ncc(C(=O)NCC3CCCO3)cc12 (stereo unspecified) | -10.2
Cc1nn(C)c(N(C)C)c1CNC1CCOc2c(Cl)cccc21 (stereo unspecified) | -5.36
Cc1nc(-c2ccco2)ccc1C(=O)N1CCn2c(C)nnc2C1 | -5.83
O=C(CN1CCC(c2ccnn2CCO)CC1)NCC1CCCCC1 | -0.463

Compound | cytotoxicity at 10 µM [%]
Cc1cc(CN2CCN(CC(O)c3cccc(F)c3)CC2)no1 (stereo unspecified) | -12.2
Cc1nc(C)n(CC2CCCN2Cc2cn3ccccc3n2)n1 (stereo unspecified) | -3.05
CN(CC(=O)Nc1ccc(Br)cn1)C(=O)C(C)(C)C | -11.9
CSC(C)C(=O)N(C)CC(=O)Nc1ccc(Br)cn1 (stereo unspecified) | -7.18
CC(C)c1nc(C2CCCN2CC(=O)Nc2cccnc2)no1 (stereo unspecified) | -10.1
NC(=O)CC1CCN(C(=O)NCCc2ccc(Cl)s2)CC1 | -8.03
O=C(NCCC(=O)N1CCCCCCC1)c1ccoc1 | -22.2
CCN(CC)CC1CCN(Cc2ccn(C)c(=O)c2)CC1 | -14.7
Cc1nnc2n1CCN(CC(=O)Nc1cc(C(C)C)no1)C2 | -6.93
CNC(=O)NC(=O)CN(CC(C)O)c1ccccc1 (stereo unspecified) | 10.9
O=C(c1cc(Cl)c2c(c1)OCCO2)N1CCCC(n2cncn2)C1 (stereo unspecified) | 1.56
Cc1cc(NC(=O)NCc2ccccc2OC(F)F)n(C)n1 | 2.29
CC(C)NC(=O)N1C[C@H](OCc2cccnc2)[C@H]2COC[C@H]21 | 6.43
CC(C)N(C)Cc1cnc2n1CCN(C(=O)Cc1cccs1)C2C (stereo unspecified) | 7.86
Cc1cccc(CN2C[C@@H]3OCCN(c4cnccn4)[C@@H]3C2)n1 | 5.25
CC(C)CN1CCN(C(=O)c2ccncc2F)Cc2cccnc21 | 1.71
Cc1noc(C(C)C)c1C(=O)NCCCN1CCNCC1 | -24.7
Cc1cc(C(=O)N2CCc3nc(C4CCCCN4)ncc3C2)cs1 (stereo unspecified) | -22.4
Cc1cccc(CN2C(=O)CO[C@@H]3CN(C4CCOCC4)C[C@H]32)c1 | -146
